Out of some 360,000 compounds screened, about 500 (0.14%) were called active.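 How the source made its calls: active means mean inhibition of at least 70% across replicates, with every replicate also reaching that level; inconclusive means mean inhibition reaches 70% but some replicates fall short; inactive means mean inhibition below 70%.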 For the sample, actives were picked, then their nearest neighbours and some compounds at random.
Molecular target: Protein S100-A4 (Homo sapiens) (UniProt P26447)
Assay: inhibitors of S100A4-myosin IIA peptide binding, primary screen, biochemical, fluorescence polarization, TAMRA-MyoIIA peptide (AID 652163)
Details: at 10.7 µM, stronger effect = higher value
Method in brief: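 assay system = human S100A4 monomer with TAMRA-labelled myosin IIA peptide | also added = labelled myosin peptide probe, 5 nM | incubation = 5 min between mix addition and reading | control set = DMSO and TFP controls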

Sequence of Protein S100-A4 (Homo sapiens) (P26447 whole entry, looked up): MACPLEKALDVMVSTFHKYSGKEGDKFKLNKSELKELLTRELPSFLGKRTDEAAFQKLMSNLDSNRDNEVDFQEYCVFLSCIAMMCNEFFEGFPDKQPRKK

inhibition, inactive:
CCCNC(=O)N[C@@H]1C=C[C@H](CC(=O)NC2CCC2)O[C@H]1CO 10%, C[C@H](CO)N1C[C@H](C)[C@@H](CN(C)Cc2ccncc2)Oc2cc(Br)ccc2S1(=O)=O -8.65%, Cc1noc(C)c1NC(=O)Nc1ccc2c(c1)C(=O)N([C@H](C)CO)C[C@H](C)[C@@H](CN(C)S(C)(=O)=O)OCCCC[C@H](C)O2 7.29%, N#C[C@@H]1[C@@H](c2ccccc2)[C@@H](CO)N1C(=O)c1cc(Cl)cc(Cl)c1 3%, Cc1noc(C)c1S(=O)(=O)N(C)C[C@@H]1OCCCC[C@H](C)Oc2ccc(NC(=O)NC3CCCCC3)cc2C(=O)N([C@@H](C)CO)C[C@H]1C -8.81%, C/C=C/c1ccc([C@H]2[C@@H](CO)N[C@@H]2CN(CC)C(=O)CN2CCOCC2)cc1 -4.11%, O=C(Nc1ccc(F)cc1)N1C[C@H]2[C@@H](c3ccccc31)[C@@H](CO)N2Cc1cocn1 -2.03%, COCC#Cc1cnc2c(c1)C(=O)N([C@@H](C)CO)C[C@@H](C)[C@H](CN(C)C(=O)Nc1ccccc1OC)O2 5.05%, C[C@@H]1CN([C@@H](C)CO)C(=O)c2cc(NS(C)(=O)=O)ccc2O[C@@H]1CN(C)C(=O)Nc1ccccc1 -7.83%, C[C@@H]1CCCCO[C@@H](CN(C)C(=O)C2CCCCC2)[C@@H](C)CN([C@H](C)CO)C(=O)c2cc(NC(=O)c3ccccc3)ccc2O1 5.47%, C[C@@H]1CN([C@@H](C)CO)C(=O)c2cccc(NC(=O)Nc3ccc(F)cc3)c2O[C@@H]1CN(C)Cc1ccc(C(=O)O)cc1 16.9%, COc1ccc(CN(C)C[C@H]2Oc3c(NS(=O)(=O)c4ccc(C)cc4)cccc3C(=O)N([C@@H](C)CO)C[C@@H]2C)cc1 -5.34%, C[C@@H]1CN([C@@H](C)CO)C(=O)Cc2cc(NC(=O)Cc3ccccc3)ccc2O[C@@H]1CN(C)C(=O)Nc1ccc2c(c1)OCO2 -20.2%, CCCC(=O)Nc1ccc2c(c1)OC[C@H](C)N(CCC(F)(F)F)C[C@@H](C)[C@H](OC)CN(C)C2=O -10.8%, C[C@H]1CN([C@@H](C)CO)C(=O)c2cccc(NC(=O)Nc3ccc(C(F)(F)F)cc3)c2O[C@H]1CN(C)CC1CCCCC1 0.766%, CC(C)NC(=O)Nc1ccc2c(c1)C(=O)N([C@@H](C)CO)C[C@@H](C)[C@H](CN(C)C(=O)Cc1ccccc1)OCCCC[C@H](C)O2 2.76%, CS(=O)(=O)Nc1ccc2c(c1)[C@H]1C[C@H](CC(=O)NC3CCCC3)O[C@@H](CO)[C@H]1O2 5.62%, C[C@@H](NC(=O)C[C@H]1C[C@@H]2c3cc(NC(=O)C4CCC4)ccc3O[C@@H]2[C@@H](CO)O1)c1ccccc1 8.72%, C[C@H](CO)N1C[C@H](C)[C@@H](CN(C)CC2CC2)Oc2ccc(NC(=O)CCCN(C)C)cc2CC1=O -0.322%, C[C@H](CO)N1C[C@H](C)[C@@H](CN(C)C(=O)NC2CCCCC2)Oc2ccc(NC(=O)c3ccncc3)cc2CC1=O 5.06%, COc1cccc(NC(=O)c2ccc3c(SCC(=O)O)c4c(nc3c2)CCCC4)c1 6.49%, C[C@H]1CN([C@@H](C)CO)C(=O)c2cc(-c3cccc(F)c3)cnc2O[C@@H]1CN(C)C(=O)c1ccccn1 1.67%, CN1C(=O)c2cc(NC(=O)C3CCCC3)ccc2OC[C@H]2O[C@H](CC(=O)NCc3ccccc3F)CC[C@H]21 -2.52%, CC(C)NC(=O)N[C@@H]1CC[C@@H](CCNS(=O)(=O)Cc2ccccc2)O[C@@H]1CO -2.44%, CO[C@H]1CN(C)C(=O)c2cc(NC(=O)C3CCC3)ccc2OC[C@H](C)N(C)C[C@H]1C 6.42%, O=C(Nc1cccc(C(F)(F)F)c1)c1ccc(N2CCNCC2)c([N+](=O)[O-])c1 -2.54%, CC(C)[C@@H]1COCn2nncc2CCCC(=O)N1 -3.23%, CNC(=O)C[C@H]1CC[C@@H]2[C@H](COc3ccc(NC(=O)Nc4ccc(F)c(F)c4)cc3C(=O)N2C)O1 -1.52%, CO[C@H]1CN(C)C(=O)c2ccc(NS(C)(=O)=O)cc2OC[C@H](C)N(C(=O)C2CCC2)C[C@H]1C 3.67%, O=C(Cc1ccccc1)N1C[C@H]2[C@@H](c3ccccc31)[C@H](CO)N2C(=O)c1ccc(F)cc1 7.78%, C[C@@H]1CN([C@@H](C)CO)C(=O)c2c(c3ccccc3n2C)-c2ccccc2CO[C@@H]1CN(C)Cc1ccc2c(c1)OCCN2C 1.33%, Cn1cnc(S(=O)(=O)N2C[C@@H](O)COC[C@@H]3O[C@H](CC(=O)NC4CCC4)CC[C@H]32)c1 0.326%, O=C(C[C@@H]1CC[C@@H](NC(=O)Nc2ccc(F)cc2)[C@@H](CO)O1)NCCN1CCCC1 -3.14%, CN1c2ccc(-c3ccccc3)cc2[C@@H]2[C@@H](CCN2C(=O)c2ccncc2)[C@@H]1CO 0.924%, CCCC(=O)N1CC2(C1)CN(C(=O)Nc1cccc(F)c1)[C@@H](CO)c1c2c2ccc(OC)cc2n1C 14.3%, CO[C@@H]1CN(C)C(=O)c2cc(NC(=O)c3ccccc3)ccc2OC[C@H](C)N(C(=O)CN(C)C)C[C@H]1C -0.975%, CC(C)NC(=O)N(C)C[C@@H]1Oc2ccc(NC(=O)C3CCCCC3)cc2CC(=O)N([C@H](C)CO)C[C@@H]1C 1.64%, N[C@@H]1CC[C@H](CCn2cc(C3CC3)nn2)O[C@@H]1CO 5.57%, Cc1noc(C)c1S(=O)(=O)Nc1ccc2c(c1)C(=O)N([C@@H](C)CO)C[C@@H](C)[C@@H](CN(C)S(=O)(=O)c1ccccc1)OCCCC[C@H](C)O2 -42.8%, C[C@H](O)C#Cc1ccc2c(c1)O[C@H](CN(C)Cc1ccccn1)[C@H](C)CN([C@H](C)CO)S2(=O)=O -12.6%, CC(=O)N(C)C[C@@H]1Oc2cc(-c3cccc(F)c3)ccc2S(=O)(=O)N([C@H](C)CO)C[C@H]1C -20.8%, CCCNC(=O)Nc1ccc2c(c1)OC[C@H](C)N(C(=O)C1CCC1)C[C@H](C)[C@@H](OC)CN(C)C2=O -7.21%, C[C@H]1CN([C@@H](C)CO)C(=O)Cc2cc(NS(=O)(=O)c3cn(C)cn3)ccc2O[C@@H]1CN(C)C(=O)Nc1ccc2c(c1)OCO2 1.37%, O=C(C[C@@H]1C=C[C@@H](NS(=O)(=O)c2ccccc2)[C@H](CO)O1)N1CCN(c2ccccc2)CC1 8.62%, O=C(C[C@H]1C=C[C@H](NC(=O)CN2CCOCC2)[C@@H](CO)O1)NCc1cccc(F)c1 2.82%, COc1cccc(C(=O)Nc2ccc3c(c2)C(=O)N(C)[C@H]2CC[C@@H](CC(=O)N[C@H](C)c4ccccc4)O[C@H]2CO3)c1 -0.71%, C[C@@H]1CN([C@H](C)CO)C(=O)c2cc(NS(=O)(=O)c3cccs3)ccc2O[C@@H](C)CCCCO[C@H]1CN(C)Cc1ccc(C(F)(F)F)cc1 15.3%, C[C@@H]1CN([C@H](C)CO)C(=O)c2cc(NC(=O)c3ccncc3)ccc2O[C@H]1CN(C)Cc1ccc(Oc2ccccc2)cc1 1.42%, COc1ccc(CN(C)C[C@H]2Oc3ccc(NC(=O)Cn4cnnn4)cc3CC(=O)N([C@@H](C)CO)C[C@@H]2C)cc1 6.98%, COc1ccc(CCNC(=O)CN(c2ccccc2)S(=O)(=O)c2ccccc2)cc1 0.0805%, C=C[C@H](OC)[C@@H](O)c1ccc(OC)c(O)c1 -5.17%, COc1ccc2c3c([nH]c2c1)[C@H](CO)N(C(=O)Nc1cccc(F)c1)CC31CCN(S(=O)(=O)c2ccccc2)CC1 -4.14%, CCCC(=O)Nc1ccc2c(c1)C(=O)N(C)C[C@H](OC)[C@@H](C)CN(C(C)=O)[C@H](C)CO2 3.22%, O=C(C[C@@H]1C=C[C@H](NC(=O)CN2CCOCC2)[C@@H](CO)O1)NCc1cccc(F)c1 12.6%, C[C@@H]1CN([C@H](C)CO)C(=O)Cc2cc(NS(=O)(=O)c3ccc(Cl)cc3)ccc2O[C@@H]1CN(C)C -3.76%, Cc1noc(C)c1S(=O)(=O)N(C)C[C@@H]1OCCCC[C@@H](C)Oc2ccc(NS(=O)(=O)c3ccccc3)cc2C(=O)N([C@H](C)CO)C[C@@H]1C -6.41%, CO[C@H]1CN(C)C(=O)c2ccc(NC(=O)Nc3ccc4c(c3)OCO4)cc2OC[C@H](C)NC[C@H]1C 6.05%, COc1cccc(-c2ccc3n(c2=O)C[C@H]2[C@H](CO)[C@@H](C(=O)NC4CCCC4)[C@@H]3N2C)c1 6.59%

inhibition, active:
Cc1noc(C)c1NC(=O)Nc1ccc2c(c1)C(=O)N([C@H](C)CO)C[C@@H](C)[C@@H](CN(C)S(=O)(=O)c1ccc(Cl)cc1)OCCCC[C@H](C)O2 108%, O=C(N[C@H]1CC[C@@H](CCNS(=O)(=O)Cc2ccccc2)O[C@H]1CO)c1ccccc1F 106%, N#C[C@@H]1[C@H](c2ccccc2C2=CCCCC2)[C@@H](CO)N1S(=O)(=O)c1cccc(F)c1 124%, CN1C(=O)c2cc(NC(=O)C3CCC3)ccc2OC[C@@H]2O[C@@H](CC(=O)NCc3ccccc3F)CC[C@@H]21 88.8%

Reference: PubChem BioAssay AID652163 (Broad Institute, 2013)
